Source: ChEMBL document CHEMBL4609999, “Novel alkoxyamide-based histone deacetylase inhibitors reverse cisplatin resistance in chemoresistant cancer cells” (Bioorg Med Chem, 2020)
The source made the active and inactive calls. No cut-off for these calls is given here.

Tests used:
Homo sapiens [1] = species on record: Homo sapiens; assay: Potentiation of cisplatin-induced apoptosis in human Cal27CisR cells assessed as increase in caspase 3/7 activation at 0.8 uM incubated for 24 hrs followed by cisplatin addition by Hoechst 33342 staining based fluorescence assay; format: functional, cell-based
Method in brief: (§1)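 Cal27 cells pretreated with HDACi at 0.4, 0.8 or 2.8 µM, then 24 h more with 3 µM cisplatin. Cal27CisR cells pretreated at 0.8 or 8 µM, then 24 h with 25 µM cisplatin. 100 µM cisplatin as positive control. Active caspase 3/7 imaged by green fluorescence, nuclei counterstained with Hoechst 33342 (blue).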

[2] = target: T1, Class 1 histone deacetylase (Homo sapiens) (UniProt Q13547+O15379+Q92769+Q9BY41); assay: Inhibition of class 1 histone deacetylase in human Cal27CisR cells assessed as increase in H3 histone acetylation at 1.5 uM incubated for 24 hrs by immunoblot analysis; format: cell-based
Method in brief: (§2)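 Cal27 and Cal27CisR cells incubated 24 h with vehicle or with inhibitor at 1.5, 3 or 5 µM. Western blot for α-tubulin, acetyl-α-tubulin and acetyl-histone H3.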

Homo sapiens [3] = species on record: Homo sapiens; assay: Induction of apoptosis in human Cal27CisR cells assessed as increase in caspase 3/7 activation at 0.8 uM incubated for 24 hrs by Hoechst 33342 staining based fluorescence assay; format: functional, cell-based
Histone deacetylase [4] = assay: Inhibition of HDAC in human A2780 cells; format: cell-based
CAL-27 [5] = assay: Potentiation of cisplatin-induced cytotoxicity against human CAL27 cells assessed as shift factor by measuring ratio of cisplatin IC50 to cisplatin IC50 in presence of compound at 0.2 uM incubated for 72 hrs followed by cisplatin addition and measured after 72 hrs by MTT assay; format: functional
Method in brief: (§3)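 MTT shift assay. Cal27 cells received HDACi at 0.2, 0.4 or 1.4 µM; Cal27CisR cells received 0.8 or 6 µM. Cells were incubated 72 h with a cisplatin range. Shift factor = cisplatin IC50 alone / cisplatin IC50 with HDACi, significance by t-test (p<0.05). Pooled mean of ≥3 experiments, each in triplicate.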

Histone deacetylase 4 = Histone deacetylase 4 (Homo sapiens, UniProt P56524); assay: Inhibition of recombinant human HDAC4
Histone deacetylase 2 = Histone deacetylase 2 (Homo sapiens, UniProt Q92769); assay: Inhibition of recombinant human HDAC2
Histone deacetylase [6] = assay: Inhibition of HDAC in human Cal27 cells; format: cell-based; details: cal-27
CAL-27 [7] = assay: Cytotoxicity against human CAL27 cells assessed as reduction in cell viability by MTT assay; format: functional, cell-based
[8] = target: T2, Protein deacetylase HDAC6 (Homo sapiens) (UniProt Q9UBN7); assay: Inhibition of HDAC6 in human Cal27CisR cells assessed as increase in acetylated alpha-tubulin at 1.5 uM incubated for 24 hrs by immunoblot analysis; format: cell-based; method in brief: as §2
T2 sequence (whole entry): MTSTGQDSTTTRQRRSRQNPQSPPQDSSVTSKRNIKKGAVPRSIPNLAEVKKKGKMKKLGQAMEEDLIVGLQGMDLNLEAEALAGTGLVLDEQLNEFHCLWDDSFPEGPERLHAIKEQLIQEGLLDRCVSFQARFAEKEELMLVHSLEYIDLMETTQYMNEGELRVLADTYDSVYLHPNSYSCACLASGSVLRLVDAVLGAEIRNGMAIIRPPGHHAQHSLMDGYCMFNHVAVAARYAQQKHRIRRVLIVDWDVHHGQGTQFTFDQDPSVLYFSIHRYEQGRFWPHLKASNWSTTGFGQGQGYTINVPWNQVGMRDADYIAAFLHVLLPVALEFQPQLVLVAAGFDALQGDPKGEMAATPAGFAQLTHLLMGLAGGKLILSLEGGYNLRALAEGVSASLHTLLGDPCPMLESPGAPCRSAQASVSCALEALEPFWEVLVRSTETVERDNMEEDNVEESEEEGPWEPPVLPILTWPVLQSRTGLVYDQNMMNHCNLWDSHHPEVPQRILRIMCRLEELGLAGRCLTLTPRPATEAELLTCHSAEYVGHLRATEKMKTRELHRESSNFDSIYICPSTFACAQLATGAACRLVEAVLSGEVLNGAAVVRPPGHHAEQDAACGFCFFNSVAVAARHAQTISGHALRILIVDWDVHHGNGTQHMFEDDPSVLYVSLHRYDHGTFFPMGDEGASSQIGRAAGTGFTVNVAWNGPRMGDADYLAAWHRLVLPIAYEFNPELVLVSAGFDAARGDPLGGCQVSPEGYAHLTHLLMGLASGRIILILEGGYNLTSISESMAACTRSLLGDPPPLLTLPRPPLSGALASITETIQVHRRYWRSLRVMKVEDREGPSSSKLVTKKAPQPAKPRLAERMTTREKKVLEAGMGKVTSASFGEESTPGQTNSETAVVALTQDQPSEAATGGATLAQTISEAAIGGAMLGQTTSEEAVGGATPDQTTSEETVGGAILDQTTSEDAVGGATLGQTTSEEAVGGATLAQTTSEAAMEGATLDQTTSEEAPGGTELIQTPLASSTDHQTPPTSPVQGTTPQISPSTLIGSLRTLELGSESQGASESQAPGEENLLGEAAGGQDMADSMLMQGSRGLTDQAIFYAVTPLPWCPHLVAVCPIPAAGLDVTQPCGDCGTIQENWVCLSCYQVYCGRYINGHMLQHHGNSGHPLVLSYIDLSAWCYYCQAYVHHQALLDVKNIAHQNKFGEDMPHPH

[9] = target: T2, Protein deacetylase HDAC6 (Homo sapiens); assay: Inhibition of HDAC6 in human CAL27 cells assessed as increase in acetylated alpha-tubulin at 1.5 uM incubated for 24 hrs by immunoblot analysis; format: cell-based; details: CAL-27; method in brief: as §2
A2780 = assay: Cytotoxicity against human A2780 cells assessed as reduction in cell viability by MTT assay; format: functional, cell-based
CAL-27 [10] = assay: Induction of apoptosis in human CAL27 cells assessed as increase in caspase 3/7 activation at 0.4 uM incubated for 24 hrs by Hoechst 33342 staining based fluorescence assay; format: functional, cell-based
[11] = Potentiation of cisplatin-induced cytotoxicity against human Cal27CisR cells assessed as shift factor by measuring ratio of cisplatin IC50 to cisplatin IC50 in presence of compound at 0.8 uM incubated for 72 hrs followed by cisplatin addition and measured after 72 hrs by MTT assay; format: functional; method in brief: as §3
[12] = target: T1, Class 1 histone deacetylase (Homo sapiens); assay: Inhibition of class 1 histone deacetylase in human CAL27 cells assessed as increase in H3 histone acetylation at 1.5 uM incubated for 24 hrs by immunoblot analysis; format: cell-based; details: CAL-27; method in brief: as §2
[13] = target: T3, Protein deacetylase HDAC6 (Homo sapiens, UniProt Q9UBN7); assay: Inhibition of recombinant human HDAC6
T3 sequence (Q9UBN7 whole entry): T2 sequence (whole entry)

Histone deacetylase 8 = target: T4, Histone deacetylase 8 (Homo sapiens, UniProt Q9BY41); assay: Inhibition of recombinant human HDAC8
T4 sequence (Q9BY41 whole entry): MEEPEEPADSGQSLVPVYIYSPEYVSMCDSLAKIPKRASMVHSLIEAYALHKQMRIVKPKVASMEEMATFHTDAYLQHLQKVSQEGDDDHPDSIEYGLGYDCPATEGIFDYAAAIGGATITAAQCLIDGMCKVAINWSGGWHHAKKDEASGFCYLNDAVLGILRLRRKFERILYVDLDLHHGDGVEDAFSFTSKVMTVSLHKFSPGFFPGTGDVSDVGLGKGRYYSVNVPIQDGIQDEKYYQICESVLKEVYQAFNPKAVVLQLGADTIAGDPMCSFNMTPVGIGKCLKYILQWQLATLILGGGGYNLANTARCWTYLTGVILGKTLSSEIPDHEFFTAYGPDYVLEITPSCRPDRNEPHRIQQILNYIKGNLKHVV

CAL-27 [14] = assay: Potentiation of cisplatin-induced apoptosis in human CAL27 cells assessed as increase in caspase 3/7 activation at 0.4 uM incubated for 24 hrs followed by cisplatin addition by Hoechst 33342 staining based fluorescence assay; format: functional, cell-based; method in brief: as §1
CAL-27 [15] = assay: Induction of apoptosis in human CAL27 cells assessed as increase in caspase 3/7 activation at 0.8 uM incubated for 24 hrs by Hoechst 33342 staining based fluorescence assay; format: functional, cell-based
CAL-27 [16] = assay: Potentiation of cisplatin-induced cytotoxicity against human CAL27 cells assessed as shift factor by measuring ratio of cisplatin IC50 to cisplatin IC50 in presence of compound at 0.4 uM incubated for 72 hrs followed by cisplatin addition and measured after 72 hrs by MTT assay; format: functional; method in brief: as §3
CAL-27 [17] = assay: Potentiation of cisplatin-induced apoptosis in human CAL27 cells assessed as increase in caspase 3/7 activation at 0.8 uM incubated for 24 hrs followed by cisplatin addition by Hoechst 33342 staining based fluorescence assay; format: functional, cell-based; method in brief: as §1

Histone deacetylase 2, sequence (Q92769 whole entry): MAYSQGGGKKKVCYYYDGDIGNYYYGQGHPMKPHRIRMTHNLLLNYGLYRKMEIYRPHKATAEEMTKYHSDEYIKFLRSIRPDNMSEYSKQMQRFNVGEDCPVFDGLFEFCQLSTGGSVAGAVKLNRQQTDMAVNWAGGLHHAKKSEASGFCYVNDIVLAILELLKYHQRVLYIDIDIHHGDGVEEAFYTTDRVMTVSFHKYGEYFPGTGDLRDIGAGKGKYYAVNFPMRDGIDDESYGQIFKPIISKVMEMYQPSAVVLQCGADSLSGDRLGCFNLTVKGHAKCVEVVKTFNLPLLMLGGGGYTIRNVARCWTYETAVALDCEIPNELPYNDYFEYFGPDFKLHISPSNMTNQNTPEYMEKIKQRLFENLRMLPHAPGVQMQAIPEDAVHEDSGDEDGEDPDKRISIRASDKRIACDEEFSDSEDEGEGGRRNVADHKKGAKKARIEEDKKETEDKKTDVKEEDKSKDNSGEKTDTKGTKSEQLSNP
Histone deacetylase 4, sequence (P56524 whole entry): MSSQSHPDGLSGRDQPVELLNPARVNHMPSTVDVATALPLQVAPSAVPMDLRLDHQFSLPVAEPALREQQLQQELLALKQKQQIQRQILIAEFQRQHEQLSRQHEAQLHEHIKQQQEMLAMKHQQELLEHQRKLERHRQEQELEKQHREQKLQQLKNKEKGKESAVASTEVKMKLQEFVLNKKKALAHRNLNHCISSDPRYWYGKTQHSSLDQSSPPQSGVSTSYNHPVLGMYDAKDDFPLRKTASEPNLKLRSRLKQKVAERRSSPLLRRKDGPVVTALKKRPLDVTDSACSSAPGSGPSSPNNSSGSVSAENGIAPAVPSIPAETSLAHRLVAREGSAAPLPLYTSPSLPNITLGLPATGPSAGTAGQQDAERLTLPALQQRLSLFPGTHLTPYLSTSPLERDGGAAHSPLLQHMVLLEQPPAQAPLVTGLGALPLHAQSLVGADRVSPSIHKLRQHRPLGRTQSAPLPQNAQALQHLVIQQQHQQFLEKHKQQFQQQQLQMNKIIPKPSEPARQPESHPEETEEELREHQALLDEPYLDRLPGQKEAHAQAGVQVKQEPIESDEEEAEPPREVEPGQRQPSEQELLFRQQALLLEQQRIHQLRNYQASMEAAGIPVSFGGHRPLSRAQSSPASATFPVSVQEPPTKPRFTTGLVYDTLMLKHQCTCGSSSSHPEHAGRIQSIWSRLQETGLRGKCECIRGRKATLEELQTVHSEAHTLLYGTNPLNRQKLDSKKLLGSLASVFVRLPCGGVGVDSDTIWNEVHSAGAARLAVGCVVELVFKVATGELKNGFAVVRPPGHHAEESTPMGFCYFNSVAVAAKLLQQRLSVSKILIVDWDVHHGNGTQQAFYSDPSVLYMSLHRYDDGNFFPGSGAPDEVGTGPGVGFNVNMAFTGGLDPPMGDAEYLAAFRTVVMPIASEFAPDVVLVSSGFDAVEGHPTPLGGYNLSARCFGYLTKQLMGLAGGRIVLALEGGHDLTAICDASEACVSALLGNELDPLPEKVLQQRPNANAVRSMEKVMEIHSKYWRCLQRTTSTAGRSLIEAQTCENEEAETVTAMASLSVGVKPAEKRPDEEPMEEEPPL

Row | SMILES | IC50 (Histone deacetylase [4]) [µM] | Ki (Histone deacetylase 4) [µM] | Ki (Histone deacetylase 2) [µM] | IC50 (Histone deacetylase [6]) [µM] | IC50 (CAL-27 [7]) [µM] | IC50 (A2780) [µM] | Ki [13] [µM] | Ki (Histone deacetylase 8) [µM] | further results
1 | COc1cc(OC)cc(C(=O)NOCCCCCC(=O)NO)c1 | 0.83 | 49.2 | 0.06 | 0.45 | 0.72 | 0.89 | 0.03 | 5.69 | Activity (Homo sapiens [1]): Active; inhibition [2]: Active; Activity (Homo sapiens [3]): Active; PF (CAL-27 [5]): 3.79; inhibition [8]: Active; inhibition [9]: Active; Activity (CAL-27 [10]): Active; PF [11]: 12.8; inhibition [12]: Active; Activity (CAL-27 [14]): Active
2 | O=C(CCCCCONC(=O)c1c(Cl)cncc1Cl)NO | 14.5 | > 100 | 1.36 | 12.7 | 28.1 | 68.4 | 0.35 | 18.9 | –
3 | O=C(CCCCCONC(=O)c1cc(F)cc(F)c1)NO | 3.79 | > 100 | 0.58 | 3.77 | 7.98 | 13.7 | 0.1 | 14.7 | –
4 | O=C(CCCCCONC(=O)c1cc(I)cc(I)c1I)NO | 7.2 | > 100 | 1.33 | 9.4 | 45 | 64 | 0.33 | 10 | –
5 | Cc1cc(C)cc(C(=O)NOCCCCCC(=O)NO)c1 | 0.17 | > 100 | 0.08 | 0.55 | 0.76 | 0.97 | 0.05 | 4.81 | Activity (Homo sapiens [1]): Active; inhibition [2]: Active; Activity (CAL-27 [15]): Active; Activity (Homo sapiens [3]): Active; PF (CAL-27 [16]): 3; inhibition [8]: Active; inhibition [9]: Active; Activity (CAL-27 [17]): Active; PF [11]: 8.36; inhibition [12]: Active
6 | CC(C)(C)c1cc(C(=O)NOCCCCCC(=O)NO)cc(C(C)(C)C)c1 | 0.93 | > 100 | 1.57 | 1.3 | 1 | 1.55 | 2.15 | 28.1 | –
7 | Cc1cc(C)cc(C(=O)NOCCCCC(=O)NO)c1 | 4.24 | > 100 | 0.37 | 3.36 | 8.67 | 9.34 | 0.42 | 22.3 | –
8 | O=C(CCCCCONC(=O)c1cc(Br)cc(Br)c1)NO | 1.65 | 31.8 | 0.21 | 1.8 | 3.63 | 10.2 | 0.12 | 4.44 | –
9 | O=C(CCCCCONC(=O)c1cc(C(F)(F)F)cc(C(F)(F)F)c1)NO | 11 | 83.7 | 0.55 | 10.56 | 15.8 | 30.5 | 0.56 | 4.9 | –
